PMC4843813 (ACS chemical biology, 2015)

Assays:
[1] = test system: human red blood cells; test: micro-RNA mir-16 release from red blood cells; assay type: cell-based; conditions: pH 5.4; 5 μM peptide, human RBCs, 37 °C, mir-16 by stem-loop qPCR on supernatant
[2] = test system: human red blood cells; test: ATP release from red blood cells; assay type: cell-based; conditions: 5 μM peptide, human RBCs, 37 °C, ATPLite kit on supernatant
[3] = Sedimentation equilibrium analytical ultracentrifugation in aqueous buffer; assay type: physicochemical; conditions: for apparent MW, AUC single-species fit: 150 mM NaCl, 25 °C, 35-50 krpm, global fit; for apparent MW, AUC single-species fit / aggregation state (apparent MW/peptide MW), AUC / –log(Kdissociation), monomer–hexamer equilibrium, AUC: 100 μM peptide; for –log(Kdissociation), monomer–hexamer equilibrium, AUC: error = SD of fit
[4] = Size-exclusion chromatography, association state in aqueous buffer; assay type: physicochemical; conditions: for apparent molecular weight, SEC: 150 mM NaCl, Superdex 75, 25 °C, 100 μM peptide
[5] = AUC self-association in C-14 betaine micelles; assay type: physicochemical; conditions: 8 mM C-14 betaine, pH 7.4 and 5.5, peptide/betaine 1:50, 1:100, 1:200
Outline: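 Sedimentation equilibrium run at 25 °C at 35, 40, 45 and 50 krpm. Test compound was dissolved in C-14 betaine micelles in 150 mM NaCl and 50 mM sodium phosphate. D2O was added to match micelle density: 17% at pH 7.4 and 22% at pH 5.5. Data were fitted by single-species and monomer–trimer equilibrium models.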

[6] = Circular dichroism thermal denaturation; assay type: physicochemical; conditions: for [PSPF-EKG] at 50% folded and 300 K: calculated from the CD fit; for Tm of thermal denaturation by CD: reference concentration 4 μM

Substance | % miRNA at 5 μM, RBC lysis assay [1] | % ATP at 5 μM, RBC lysis assay ([2]; pH 5.4) | % ATP at 5 μM, RBC lysis assay ([2]; pH 7.5) | other results
WSELAKA LSELAKA LSELAKA LSELAKA [PSPF-EKA] | 0.21 % relative to Triton X-100 controls | 3.66 % relative to Triton X-100 controls | 2.02 % relative to Triton X-100 controls | –
WSELAQG LSELAQG LSELAQG LSELAQG [PSPF-EQG] | 2.64 % relative to Triton X-100 controls | 9.52 % relative to Triton X-100 controls | 3.36 % relative to Triton X-100 controls | –
WSDLAKA LSDLAKA LSDLAKA LSDLAKA [PSPF-DKA] | 0.79 % relative to Triton X-100 controls | 5.79 % relative to Triton X-100 controls | 4.64 % relative to Triton X-100 controls | –
WSHLAQG LSHLAQG LSHLAQG LSHLAQG [PSPF-HQG] | 0.64 % relative to Triton X-100 controls | – | 5.69 % relative to Triton X-100 controls | –
WSHLAQA LSHLAQA LSHLAQA LSHLAQA [PSPF-HQA] | 1.43 % relative to Triton X-100 controls | – | 6.17 % relative to Triton X-100 controls | –
WSDLAQG LSDLAQG LSDLAQG LSDLAQG [PSPF-DQG] | 0.16 % relative to Triton X-100 controls | 8.61 % relative to Triton X-100 controls | 3.21 % relative to Triton X-100 controls | –
WSHLAKA LSHLAKA LSHLAKA LSHLAKA [PSPF-HKA] | 0.02 % relative to Triton X-100 controls | 5.7 % relative to Triton X-100 controls | 0.93 % relative to Triton X-100 controls | –
WSDLAKG LSDLAKG LSDLAKG LSDLAKG [PSPF-DKG] | 7.47 % relative to Triton X-100 controls | 24.1 % relative to Triton X-100 controls | 7.54 % relative to Triton X-100 controls | apparent MW, AUC single-species fit ([3]; pH 5.5, 50 mM MES): 24 000 Da; association state n suggested by AUC single-species fitting ([3]; pH 7.4): 6; apparent MW, AUC single-species fit ([3]; pH 7.4, 50 mM Tris): 17 000 Da; aggregation state (apparent MW/peptide MW), AUC ([3]; pH 7.4): 6.0; –log(Kdissociation), monomer–hexamer equilibrium, AUC ([3]; pH 7.4): 28.7 ± 0.4; aggregation state n (apparent MW fold over single peptide MW), SEC ([4]; pH 5.5): only a poorly defined peak
WSELAKG LSELAKG LSELAKG LSELAKG [PSPF-EKG] | – | 27.3 % relative to Triton X-100 controls | 3.38 % relative to Triton X-100 controls | increase of free energy of the helical bundle as pH decreases from 7.4 to 5.5 ([3]; AUC): 0.7 kcal/mol peptide; association state n suggested by AUC single-species fitting ([3]; pH 5.5): 6; apparent MW, AUC single-species fit ([3]; pH 5.5, 50 mM MES): 16 000 Da; aggregation state (apparent MW/peptide MW), AUC ([3]; pH 5.5): 5.5; –log(Kdissociation), monomer–hexamer equilibrium, AUC ([3]; pH 5.5): 24.8 ± 0.1; association state n suggested by AUC single-species fitting ([3]; pH 7.4): 6; apparent MW, AUC single-species fit ([3]; pH 7.4, 50 mM Tris): 18 000 Da; aggregation state (apparent MW/peptide MW), AUC ([3]; pH 7.4): 6.2; –log(Kdissociation), monomer–hexamer equilibrium, AUC ([3]; pH 7.4): 28.0 ± 0.4; self-association in detergent micelles [5]: weakly associates in detergent micelles; decrease of Tm from pH 7.4 to pH 5.5 ([6]; CD thermal denaturation): 5.6 K; [PSPF-EKG] at 50% folded and 300 K ([6]; pH 5.5): 0.31 µM; Tm of thermal denaturation by CD ([6]; pH 5.5): 333.4 ± 0.1 K; [PSPF-EKG] at 50% folded and 300 K ([6]; pH 7.4): 0.14 µM; Tm of thermal denaturation by CD ([6]; pH 7.4): 339.0 ± 0.1 K; apparent molecular weight, SEC ([4]; pH 5.5, 50 mM MES): 15 000 Da; apparent molecular weight, SEC ([4]; pH 7.4, 50 mM Tris): 19 000 Da
WSHLAKG LSHLAKG LSHLAKG LSHLAKG [PSPF-HKG] | 0.44 % relative to Triton X-100 controls | – | 32.1 % relative to Triton X-100 controls | –
WSELAQA LSELAQA LSELAQA LSELAQA [PSPF-EQA] | 0.02 % relative to Triton X-100 controls | 3.61 % relative to Triton X-100 controls | 3.69 % relative to Triton X-100 controls | –
WSDLAQA LSDLAQA LSDLAQA LSDLAQA [PSPF-DQA] | – | – | 3.81 % relative to Triton X-100 controls | –
